The text below walks through data of ChEMBL document CHEMBL4396943, “The tetrahydroxanthone-dimer phomoxanthone A is a strong inducer of apoptosis in cisplatin-resistant solid cancer cells” (Bioorg Med Chem, 2019).

Experiment [1] deals with A2780. In words: Induction of apoptosis in human A2780 cells assessed as decrease in mitochondrial membrane potential at 20 uM incubated for 24 hrs by TMRE staining based flow cytometry. The format is functional, cell-based. The method in brief:
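Cells seeded overnight; medium switched to FBS-free just before treatment to avoid TMRE ester cleavage. Exposure 1 h, 2 h or 24 h, then TMRE staining for 20 min. Cells trypsinized, centrifuged at 4 °C and read by flow cytometry. Medium as negative control, 20 µM CCCP as positive control. […]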
Background: Flow cytometry measures light scatter and fluorescence of single cells or particles in a stream.

Experiment [2] has as its system J82. In words: Induction of apoptosis in cisplatin resistant human J82 cells assessed as depolarization of mitochondrial membrane potential at 20 uM incubated for 2 hrs by hoechst 33342 staining based fluorescence microscopy. The format is functional, cell-based. The method in brief: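 J82CisR cells exposed 2 h, then labelled with TMRE and Hoechst 33342 for 20 min. TMRE signal imaged on a high-content fluorescence imaging platform. Untreated medium control and 20 µM CCCP positive control.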

Experiment [3] has as its system A2780cisR. Put plainly: Induction of apoptosis in human A2780cisR cells assessed as decrease in mitochondrial membrane potential at 20 uM incubated for 24 hrs by TMRE staining based flow cytometry. Format: functional, cell-based. The method in brief:
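Cells seeded overnight; complete medium swapped for FBS-free medium just before treatment to avoid TMRE ester cleavage. Exposure to PXA for 1 h, 2 h or 24 h. TMRE staining 20 min, cells collected by trypsinisation, ΔΨm read by flow cytometry. Medium served as negative control, 20 µM CCCP as positive control. Mean ± SEM reported.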

Experiment [4] deals with J82. In words: Induction of apoptosis in human J82 cells assessed as depolarization of mitochondrial membrane potential at 20 uM incubated for 2 hrs by hoechst 33342 staining based fluorescence microscopy. Format: functional, cell-based. The essentials:
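J82 cells treated 2 h with PXA, then labelled 20 min with TMRE plus Hoechst 33342. ΔΨm read by high-content fluorescence imaging. Untreated medium and 20 µM CCCP served as controls.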

Experiment [5] has as its system J82. Put plainly: Cell cycle arrest in human J82 cells assessed as accumulation at G1 phase incubated for 24 hrs by propidium iodide staining based flow cytometry (reference value: 69.6%). The format is functional.
Experiment [6] relates to A2780cisR. Put plainly: Cell cycle arrest in human A2780cisR cells assessed as accumulation at G1 phase incubated for 24 hrs by propidium iodide staining based flow cytometry (reference value: 68.7%). Format: functional.
Experiment [7] has as its system J82. Put plainly: Cell cycle arrest in cisplatin resistant human J82 cells assessed as accumulation at G1 phase incubated for 24 hrs by propidium iodide staining based flow cytometry (reference value: 78.1%). Format: functional.
The subject of experiment [8] is A2780. In words: Cell cycle arrest in human A2780 cells assessed as accumulation at G1 phase incubated for 24 hrs by propidium iodide staining based flow cytometry (reference value: 61.8%). Format: functional.

Active and inactive are the calls of the source. The calls are words filed in the database; no cut-off is given here.

On to `N#CC(C#N)=NNc1cccc(Cl)c1`, for which the outcome in the experiment on A2780 [1], in the experiment on J82 [2], in the experiment on A2780cisR [3] and in the experiment on J82 [4] was Active.
For `CC(=O)O[C@H]1C(=O)[C@@]2(C)[C@H]([C@H](OC(=O)c3ccccc3)[C@]3(O)C[C@H](OC(=O)[C@H](O)[C@@H](NC(=O)c4ccccc4)c4ccccc4)C(C)=C1C3(C)C)[C@]1(OC(C)=O)CO[C@@H]1C[C@@H]2O` [PACLITAXEL], the Activity is on record as 35.1% in the experiment on J82 [5], 21.3% in the experiment on A2780cisR [6], 29.1% with J82 [7] and 22.6% with A2780 [8].
